Experimental data gathered from unrelated publications.
Compare with care: the assays were run in different laboratories.
Target: Serine/threonine-protein kinase STK11 (STK11, Homo sapiens, UniProt Q15831)
One construct used (Q15831 1-433): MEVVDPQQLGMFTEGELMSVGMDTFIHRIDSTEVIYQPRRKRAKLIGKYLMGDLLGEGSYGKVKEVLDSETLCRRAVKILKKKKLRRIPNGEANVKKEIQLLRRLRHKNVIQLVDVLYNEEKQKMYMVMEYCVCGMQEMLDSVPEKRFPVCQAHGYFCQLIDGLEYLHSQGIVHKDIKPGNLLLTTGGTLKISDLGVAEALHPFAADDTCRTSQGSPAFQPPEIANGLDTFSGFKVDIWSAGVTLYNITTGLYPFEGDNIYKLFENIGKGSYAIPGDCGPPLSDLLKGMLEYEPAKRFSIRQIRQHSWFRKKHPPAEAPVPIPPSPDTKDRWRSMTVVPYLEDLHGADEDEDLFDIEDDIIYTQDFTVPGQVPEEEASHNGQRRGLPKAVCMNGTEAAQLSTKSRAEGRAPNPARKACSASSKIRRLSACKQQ

The remaining activity of `CCCOc1ccc(OC)c(F)c1C(=O)c1ccc(C(=O)N[C@@H]2CNC[C@H]2NC(=O)c2ccc3[nH]ncc3c2)cc1` is reported as 92% (enzyme activity; inhibitor; 10 µM).
`FC(F)(F)Oc1cccc(-c2cnc3ccc(-c4ccncc4)nn23)c1` has an activity vs control of 106% (enzyme activity; inhibitor; radiometric; 5 µM).
`Cc1ccc(C(=O)NCc2ccsc2)cc1C#Cc1cn(C(C)C)c2ncnc(N)c12` has an activity vs control of 94% (enzyme activity; inhibitor; 1 µM).
With `Cc1c[nH]c2nccc(Oc3c(F)cc(Nc4cc(Cl)nc(N)n4)cc3F)c12` the remaining binding was 100% (cell-free assay; competition with immobilised ligand; 0.1 µM).
`CCN(CC)CCNC(=O)c1c(C)[nH]c(/C=C2\C(=O)Nc3ccc(F)cc32)c1C` has an inhibition of -11% (enzyme activity; inhibitor; 0.3 µM).
For `COc1cc2ncnc(Nc3ccc(F)c(Cl)c3)c2cc1OCCCN1CCOCC1`, the remaining signal was 106% (cell-free assay; 0.5 µM).
The remaining activity of `COc1cc(Nc2cnc(C#N)c(O[C@H](C)CN(C)C)n2)ncc1-c1cnn(C)c1` is reported as 96% (enzyme activity; inhibitor; radiometric; 1 µM).
The inhibition of `CN1CC(Oc2cnc(C#N)cc2-c2ccn3nc(NC(=O)C4CC4)cc3c2)C1` is reported as -2% (enzyme activity; inhibitor; 1 µM).
`C[C@@H]1CN(c2cc(-c3nn(C)c4ccc(OC5(C)CC5)cc34)ncn2)C[C@H](C)O1` gave a remaining binding of 94% (cell-free assay; competition with immobilised ligand; 1 µM).
`Cc1ccc(NC(=O)c2ccc(CN3CCN(C)CC3)cc2)cc1Nc1nc(-c2cccnc2)cs1` gave a remaining signal of 102% (cell-free assay; 0.5 µM).
`Cc1cc(NC(=O)c2cccc3cc(-c4cccc5[nH]nc(N)c45)ccc23)ccc1F` has an activity vs control of 97% (enzyme activity; inhibitor; 0.1 µM).
`Cc1cnc(NC2CCOCC2)nc1-n1cnc(C(=O)NC(CN)c2cc(F)cc(Cl)c2)c1` (stereo not shown) gave a remaining activity of 104% (enzyme activity; inhibitor; radiometric; 1 µM).
`Cc1ccc(C(=O)Nc2ccc(CN3CCN(C)CC3)c(C(F)(F)F)c2)cc1C#Cc1cnc2cccnn12` has a remaining activity of 96% (enzyme activity; inhibitor; 23.5 nM).
For `Cn1c(=O)n(-c2ccc(C(C)(C)C#N)cc2)c2c3cc(-c4cnc5ccccc5c4)ccc3ncc21`, the remaining activity was 105% (enzyme activity; inhibitor; 10 µM).
The remaining binding of `CCCCN(CCCC)C(=O)CN1C[C@@H](c2cc(OC)c3c(c2)OCO3)[C@H](C(=O)O)[C@H]1CC(C)(C)CCC` is reported as 82.2% (cell-free assay; competition with immobilised ligand; 1 µM).
With `Cc1ccc(-n2nc(C(C)(C)C)cc2NC(=O)Nc2ccc(OCCN3CCOCC3)c3ccccc23)cc1` the inhibition was 10% (enzyme activity; inhibitor; 10 µM).
`CCN(CC)c1ccc(C2=NNC(=O)CC2C)cc1[N+](=O)[O-]` (stereo not shown) gave a remaining activity of 91% (enzyme activity; inhibitor; 10 µM).
With `CNCc1ccccc1-c1csc([C@H](C)Nc2nc(C)nc3cc(OC)c(OC)cc23)c1` the remaining binding was 100% (cell-free assay; competition with immobilised ligand; 1 µM).
`CC(C)c1ccc(NC(=O)c2cccs2)c(-c2nc3ccccc3[nH]c2=O)c1` has an activity vs control of 76% (enzyme activity; inhibitor; 1 µM).
For `CNC(=O)c1ccc(Nc2ncc(C(F)(F)F)c(NCc3nccnc3N(C)S(C)(=O)=O)n2)cc1`, the remaining binding was 100% (cell-free assay; competition with immobilised ligand; 0.1 µM).
`Cc1ccc(Nc2nccc(N(C)c3ccc4c(C)n(C)nc4c3)n2)cc1S(N)(=O)=O` has an inhibition of -6% (enzyme activity; inhibitor; 0.3 µM).
`FC(F)(F)c1ccc2c(c1)nc(-c1cccnc1)n2C1CC1` has a remaining binding of 100% (cell-free assay; competition with immobilised ligand; 1 µM).
`O=C(Nc1cnn(-c2csc(C(=O)NC3COC3)c2)c1)Nc1c(F)cccc1Cl` has a remaining activity of 94.7% (enzyme activity; inhibitor; 5 µM).
The remaining binding of `Cn1nc(C(F)(F)F)cc1-c1cnc(N2CCc3cc(S(=O)(=O)Nc4c(F)cc(Cl)cc4F)cc(N4CCCC4=O)c32)nc1` is reported as 100% (cell-free assay; competition with immobilised ligand; 1 µM).
With `CCCS(=O)(=O)Nc1ccc(F)c(C(=O)c2c[nH]c3ncc(-c4ccc(Cl)cc4)cc23)c1F` the inhibition was under 10% (enzyme activity; inhibitor; 1 µM).
